This note sets out measurements from ChEMBL document CHEMBL1122632, “Synthesis and antitumor activity of cis-dichloroplatinum (II)-N-aminated nucleoside complexes” (J Med Chem, 1984).

Assay [1] concerns L1210. The assay can be described thus: Median survival time (MST) of mice bearing L1210 cells was determined at a dose of 114 mg/kg x 2 days administered ip. Format: functional, Mus musculus. In a few lines: (§1)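 (BALB/c x DBA/2)F1 mice, 20 g, implanted ip with 10^4 L1210 cells. Test samples in saline (0.2 mL) given ip on days 1 and 5 after tumor inoculation; doses above 100 mg/kg homogenized with Nikkol (7 times by weight) as vehicle. Activity from median survival time of treated group versus control group (T/C).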

Assay [2] has as its system L1210. As to the kind of experiment: Median survival time (MST) of mice bearing L1210 cells was determined at a dose of 2 mg/kg x 2 days administered ip. Format: functional, Mus musculus. In short, it runs like this: as §1
Assay [3] concerns L1210. As to the kind of experiment: In vitro inhibition of L1210 (murine leukemia) cell growth. The settings on record: Mus musculus, L1210; read-out: IC50. Format: functional, cell-based, Mus musculus. In short, it runs like this: (§2)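 L1210 cells (10^5 in 1 mL) were grown in RPMI 1640 with 10% FCS and kanamycin, at 37 °C in CO2, for 48 h. Compounds were heated at 110 °C for 8 h, dissolved in medium and tested at ≥6 concentrations. Viability was scored by 0.17% Trypan blue exclusion against drug-free controls. IC50 was the concentration halving living cell number, taken from the log-probit dose-response curve.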

Assay [4] deals with L1210. As to the kind of experiment: In vitro inhibitory effect on growth of L1210 cells; (10E-6). Conditions: Mus musculus. Format: functional, cell-based. In short, it runs like this:
as §2

Assay [5] deals with L1210. The assay can be described thus: Ratio of median survival time of the mice bearing L1210 cells in treated(T) vs. control(C) at a dose of 114 mg/kg x 2 days. Format: functional, Mus musculus. In a few lines: as §1
In assay [6] the test system is L1210. The assay can be described thus: Ratio of median survival time of the mice bearing L1210 cells in treated(T) vs. control(C) at a dose of 2 mg/kg x 2 days. Format: functional, Mus musculus. In short, it runs like this: as §1
Assay [7] deals with L1210. As to the kind of experiment: Ratio of median survival time of the mice bearing L1210 cells in treated(T) vs. control(C) at a dose of 30 mg/kg x 2 days. Format: functional, Mus musculus. In a few lines: as §1
Assay [8] deals with L1210. The assay can be described thus: Ratio of median survival time of the mice bearing L1210 cells in treated(T) vs. control(C) at a dose of 112 mg/kg x 2 days. The assay is classed as functional, Mus musculus. In a few lines:
as §1

Assay [9] concerns L1210. As to the kind of experiment: In vitro inhibitory effect on growth of L1210 cells; 1.5*10e-3. Format: functional, cell-based. Conditions: Mus musculus. In a few lines:
as §2

Assay [10] concerns L1210. The assay can be described thus: Median survival time (MST) of mice bearing L1210 cells was determined at a dose of 59 mg/kg x 2 days administered ip; Toxic. The settings on record: Mus musculus. Set-up: dose 59 mg/kg. Format: functional, organism-based. In a few lines:
(§3)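 (BALB/c × DBA/2)F1 mice (20 g) were implanted ip with 10^4 L1210 cells. Compounds in saline (0.2 mL) were given ip on days 1 and 5; doses above 100 mg/kg were homogenized with Nikkol (7× by weight). Activity was scored as median survival time of treated mice and expressed as T/C, the ratio of treated to control median survival time.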

Assay [11] has as its system L1210. The assay can be described thus: Median survival time (MST) of mice bearing L1210 cells was determined at a dose of 2 mg/kg x 2 days administered ip; Toxic. Set-up: dose 2 mg/kg. Format: functional, organism-based. The settings on record: Mus musculus. In a few lines:
as §3

The test system of assay [12] is L1210. As to the kind of experiment: Ratio of median survival time of the mice bearing L1210 cells in treated(T) vs. control(C) at a dose of 10 mg/kg x 2 days. Conditions: Mus musculus. The assay is classed as functional, organism-based. Set-up: dose 10 mg/kg. In a few lines:
as §3

Assay [13] concerns L1210. As to the kind of experiment: Ratio of median survival time of the mice bearing L1210 cells in treated(T) vs. control(C) at a dose of 100 mg/kg x 2 days. Set-up: dose 100 mg/kg. Format: functional, organism-based. Conditions: Mus musculus. In short, it runs like this: as §3
Assay [14] has as its system Mus musculus. As to the kind of experiment: Effect on body weight in ICR mice was determined after intraperitoneal administration on day 9. The assay is classed as functional, organism-based. In a few lines: (§4)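 ICR mice (25-30 weeks, 39 ± 4 g), 5-6 per group, given one ip dose of 0.043 mmol/kg, equimolar to 13 mg/kg cis-DDP. Body and kidney weights were taken on days 3, 6 and 9 and compared with untreated controls. Weights are paired, mean ± SD.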

For assay [15], the system named is Mus musculus. The assay can be described thus: Effect on body weight in ICR mice was determined after intraperitoneal administration on day 6. The assay is classed as functional, organism-based. In a few lines: as §4
For assay [16], the system named is L1210. As to the kind of experiment: Median survival time (MST) of mice bearing L1210 cells was determined at a dose of 300 mg/kg x 2 days administered ip; Toxic. Format: functional, organism-based. Also noted: dose 300 mg/kg. Conditions: Mus musculus. In short, it runs like this: as §3
The test system of assay [17] is L1210. As to the kind of experiment: Median survival time (MST) of mice bearing L1210 cells was determined at a dose of 50 mg/kg x 2 days administered ip. The assay is classed as functional, organism-based. Set-up: dose 50 mg/kg. Conditions: Mus musculus. In short, it runs like this:
as §3

For assay [18], the system named is L1210. As to the kind of experiment: Ratio of median survival time of the mice bearing L1210 cells in treated(T) vs. control(C) at a dose of 25 mg/kg x 2 days. Format: functional, organism-based. Also noted: dose 25 mg/kg. Conditions: Mus musculus. In a few lines:
as §3

In assay [19] the test system is Mus musculus. The assay can be described thus: Effect on kidney weight in ICR mice was determined after intraperitoneal administration on day 6. Format: functional, organism-based. In a few lines:
as §4

Assay [20] has as its system L1210. As to the kind of experiment: Median survival time (MST) of mice bearing L1210 cells was determined at a dose of 25 mg/kg x 2 days administered ip. Format: functional, organism-based. Set-up: dose 25 mg/kg. The settings on record: Mus musculus. In short, it runs like this: as §3
In assay [21] the test system is Mus musculus. As to the kind of experiment: Effect on kidney weight in ICR mice was determined after intraperitoneal administration on day 3. Format: functional, organism-based. In a few lines:
as §4

In assay [22] the test system is L1210. The assay can be described thus: Ratio of median survival time of the mice bearing L1210 cells in treated(T) vs. control(C) at a dose of 200 mg/kg x 2 days. The assay is classed as functional, organism-based. The settings on record: Mus musculus. Also noted: dose 200 mg/kg. In a few lines: as §3
For assay [23], the system named is Mus musculus. As to the kind of experiment: Effect on body weight in ICR mice was determined after intraperitoneal administration on day 3. Format: functional, organism-based. In short, it runs like this: as §4
The subject of assay [24] is L1210. As to the kind of experiment: Median survival time (MST) of mice bearing L1210 cells was determined at a dose of 10 mg/kg x 2 days administered ip. Conditions: Mus musculus. The assay is classed as functional, organism-based. Also noted: dose 10 mg/kg. In short, it runs like this:
as §3

Assay [25] deals with L1210. As to the kind of experiment: Median survival time (MST) of mice bearing L1210 cells was determined at a dose of 200 mg/kg x 2 days administered ip. The settings on record: Mus musculus. The assay is classed as functional, organism-based. Also noted: dose 200 mg/kg. In short, it runs like this:
as §3

Assay [26] has as its system Mus musculus. As to the kind of experiment: Blood urea nitrogen values in ICR mice after intraperitoneal administration at an equivalent molar dose of the LD50 of […](13 mg/kg) on day 6. Format: functional, organism-based. In short, it runs like this: (§5)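 ICR mice (25-30 weeks, 39 ± 4 g), 5-6 per group, given one ip dose of 0.043 mmol/kg, equimolar to 13 mg/kg cis-DDP. On days 3, 6 and 9, blood was drawn from the heart under ether anesthesia and stored frozen. BUN was measured later by a modified urease indophenol method. Results are mean ± SD, mg/100 mL blood, compared with untreated controls.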

In assay [27] the test system is Mus musculus. The assay can be described thus: Blood urea nitrogen values in ICR mice after intraperitoneal administration at an equivalent molar dose of the LD50 of […](13 mg/kg) on day 9. Format: functional, organism-based. In short, it runs like this:
as §5

Assay [28] deals with Mus musculus. The assay can be described thus: Blood urea nitrogen values in ICR mice after intraperitoneal administration at an equivalent molar dose of the LD50 of […](13 mg/kg) on day 3. Format: functional, organism-based. In a few lines: as §5
Assay [29] deals with Mus musculus. As to the kind of experiment: Effect on kidney weight in ICR mice was determined after intraperitoneal administration on day 9. Format: functional, organism-based. In short, it runs like this:
as §4

The subject of assay [30] is L1210. As to the kind of experiment: Ratio of median survival time of the mice bearing L1210 cells in treated(T) vs. control(C) at a dose of 50 mg/kg x 2 days. The settings on record: Mus musculus. Also noted: dose 50 mg/kg. The assay is classed as functional, organism-based. In a few lines:
as §3

In assay [31] the test system is L1210. As to the kind of experiment: Median survival time (MST) of mice bearing L1210 cells was determined at a dose of 100 mg/kg x 2 days administered ip. Format: functional, organism-based. Also noted: dose 100 mg/kg. Conditions: Mus musculus. In short, it runs like this: as §3
Assay [32] concerns L1210. The assay can be described thus: Median survival time (MST) of mice bearing L1210 cells was determined at a dose of 115 mg/kg x 2 days administered ip; Toxic. The assay is classed as functional, organism-based. The settings on record: Mus musculus. Also noted: dose 115 mg/kg. In short, it runs like this: as §3

≈ marks a conversion by molar mass, not a printed value. Where “and” joins values, the source holds several entries; their conditions need not be identical. Equal values may be shown once.

One may read the IC50 as the concentration that inhibits the measured activity by half. A word on the T/C: it is the ratio of treated to control. On to `N=c1c2ccn(C3O[C@H](CO)[C@@H](O)[C@H]3O)c2ncn1N` (stereo partly drawn), for which the MST stood at 9.5 days in the assay with L1210 [1] and 11 days in the assay with L1210 [2]. Also, the IC50 in the assay on L1210 [3] was determined as 2.7 mg/L (≈ 9.6 µM); with L1210 [4] it was 8.5 µM. Moreover, the T/C with L1210 [5] is 95%; in the assay with L1210 [6], 110%.
As for `N=c1ccn([C@@H]2O[C@H](CO)[C@@H](O)[C@H]2O)c(=O)n1N`, in the assay with L1210 [3], the IC50 was 400 µg/mL and 1.36 mM.
`N=c1ccn([C@@H]2O[C@H](CO)[C@@H](O)[C@@H]2O)c(=O)n1N`: the T/C with L1210 [7] was 95%; with L1210 [8] it was 100%. Also, the MST with L1210 [1] worked out at 10 days; with L1210 [2], 9.5 days. The IC50 in the assay on L1210 [3] came to 45 mg/L (≈ 174 µM); in the assay on L1210 [9] it was 1530 µM.
For the compound `N=c1ccn([C@H]2C[C@H](O)[C@@H](CO)O2)c(=O)n1N`, the IC50 in the assay with L1210 [3] is 2000 µg/mL and 7.18 mM.
Regarding “3-amino-2'-deoxycytidine hydrochloridecis-DDP”, the MST entry in the assay with L1210 [10] and in the assay on L1210 [11] was “Toxic” throughout.
In the case of “3-amino-2'-deoxycytidine-dichloroplatinum (II)”, the T/C with L1210 [12] was found to be 125%; in the assay on L1210 [13], 181%; in the assay with L1210 [18], 131%; in the assay on L1210 [22], 106%; in the assay with L1210 [30], 162%. Besides, the Body weight in the assay on Mus musculus [14] worked out at 35.5; with Mus musculus [15] it was 39.3; in the assay on Mus musculus [23], 38.3. Further, the MST result in the assay on L1210 [16] is “Toxic”; with L1210 [17], 13 days; in the assay with L1210 [20] it was 10.5 days; in the assay with L1210 [24] it was 10 days; in the assay on L1210 [25] it was 8.5 days; with L1210 [31] it was 14.5 days. The Kidney weight in the assay with Mus musculus [19] was 654; in the assay on Mus musculus [21], 626; with Mus musculus [29], 634. The Blood urea nitrogen came out at 28 mg 100ml-1 in the assay with Mus musculus [26], 26 mg 100ml-1 in the assay with Mus musculus [27] and 27.2 mg 100ml-1 in the assay on Mus musculus [28].
3-amino-cytidine hydrochloridecis-DDP: the MST entry in the assay with L1210 [32] and in the assay on L1210 [11] was “Toxic” each time.
